Values after ≈ are worked out from the molar mass of the structure shown.
Experiments:
[1] = Log P value at the pH of 6.5; assay type: physicochemical; settings: octanol/water, pH 6.5; read-out: LogD6.5
How it was run: (§1)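 Octanol/water partition. Inhibitor (0.3–0.5 mg) was dissolved in 1.00 mL octanol, and 200 μL was added to 5.00 mL buffer: 0.1 M PIPES pH 6.5 or 0.1 M HEPES pH 7.4. Samples were shaken 2 h and centrifuged, and both phases were diluted and quantified by HPLC. P was calculated from peak areas × dilution factors.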

Renin [2] = target: T1, Renin (Homo sapiens, UniProt P00797); assay: Inhibitory activity against purified human renal renin at pH 6.5; assay type: functional
T1 sequence (P00797 whole entry): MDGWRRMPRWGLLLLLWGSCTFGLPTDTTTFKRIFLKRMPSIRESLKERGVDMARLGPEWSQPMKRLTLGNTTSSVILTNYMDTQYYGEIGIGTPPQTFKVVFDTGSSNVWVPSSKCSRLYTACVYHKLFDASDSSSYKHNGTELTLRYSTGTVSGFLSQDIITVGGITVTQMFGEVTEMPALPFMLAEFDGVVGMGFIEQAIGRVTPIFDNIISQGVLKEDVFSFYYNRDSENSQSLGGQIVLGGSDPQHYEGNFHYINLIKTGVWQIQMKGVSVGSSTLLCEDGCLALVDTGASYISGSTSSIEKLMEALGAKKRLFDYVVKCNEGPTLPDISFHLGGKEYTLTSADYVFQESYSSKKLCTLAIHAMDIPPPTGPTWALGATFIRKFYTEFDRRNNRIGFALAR

Renin [3] = target: T1, Renin; assay: Inhibitory activity against human plasma renin at pH 7.4; assay type: functional, cell-free
[4] = Log P value at the pH of 7.4; assay type: physicochemical; settings: octanol/water, pH 7.4; read-out: LogD7.4; how it was run: as §1
[5] = Solubility at 37 degree C and pH of 7.4; assay type: physicochemical; settings: pH 7.4; read-out: S
[6] = target: Renin (Macaca fascicularis); assay: Inhibitory activity against monkey plasma renin at pH 7.4
[7] = % change in blood pressure when administarted intravenously.; assay type: ADME; settings: iv
How it was run: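 Anesthetized, salt-depleted cynomolgus monkeys, 0.1 mg/kg iv bolus (n = 5). Maximum % change in mean arterial pressure taken from the T = 0 baseline. […] Values are mean ± SE.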

[8] = Plasma level when given intraduodenally to anesthetized rats from portal sample at 30 min; assay type: ADME, organism-based; settings: rat, read-out: Plasma level
How it was run: (§2)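 Anesthetized rats (n = 4) received unlabelled drug intraduodenally at 10 mg/kg. Portal and systemic blood were sampled at 10 and 30 min. Plasma drug levels were determined by a renin inhibition assay. Values are mean ± SE.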

[9] = Plasma level when given intraduodenally to anesthetized rats (systemic) at 10 min; assay type: ADME, organism-based; settings: rat, read-out: Plasma level; how it was run: as §2
[10] = Plasma level when given intraduodenally to anesthetized rats (systemic) at 30 min; assay type: ADME, organism-based; settings: rat, read-out: Plasma level; how it was run: as §2
Rattus norvegicus [11] = assay: Excretion of radiolabeled [14C]-21 in rats when administered intravenously at the dose of 1.0 mg/kg; assay type: ADME, organism-based; parameters: dose 1 mg/kg, route intravenous; settings: in vivo, iv
How it was run: (§3)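 Rats got [14C]-labelled inhibitor (label at oxazolidinone carbonyl), 1 mg/kg orally or intravenously. Urine and feces were collected over 72 h. Feces were homogenized in 70% aqueous ethanol and aliquots burned in a sample oxidizer. Total radioactivity was counted by liquid scintillation with internal-standard quench correction and expressed as % of dose. Mean ± SE, n = 2.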

Rattus norvegicus [12] = assay: metabolic profile radiolabeled [14C]-21 in rats when administered intravenously at the dose of 1.0 mg/kg; assay type: ADME, organism-based; parameters: dose 1 mg/kg, route intravenous; settings: in vivo, iv
How it was run: (§4)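 Rats were dosed orally or iv at 1 mg/kg with 14C-labelled drug. Urine and fecal samples were profiled by C-18 HPLC with a linear 15–50% aqueous acetonitrile gradient containing 0.1% TFA. Peaks were tentatively identified by retention time against reference standards, using 215 nm absorbance or radioactivity. Results are given as % of 14C dose, mean ± SE, n = 2.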

Rattus norvegicus [13] = assay: Excretion of radiolabeled [14C]-21 in rats when administered orally at the dose of 1.0 mg/kg; assay type: ADME, organism-based; parameters: dose 1 mg/kg, route oral; settings: in vivo, po; how it was run: as §3
[14] = Plasma level when given intraduodenally to anesthetized rats from portal sample at 10 min; assay type: ADME, organism-based; settings: rat, read-out: Plasma level; how it was run: as §2
Rattus norvegicus [15] = assay: metabolic profile radiolabeled [14C]-21 in rats when administered orally at the dose of 1.0 mg/kg; assay type: ADME, organism-based; parameters: dose 1 mg/kg, route oral; settings: in vivo, po; how it was run: as §4

logD [1] | IC50 (Renin [2]) [nM] | IC50 (Renin [3]) [nM] | logD [4] | solubility [5] [mM] | SMILES | further results
1.9 | 0.99 | 1.3 | 2.2 |  | CCN1C[C@@H]([C@H](O)[C@H](CC2CCCCC2)NC(=O)[C@H](Cc2cnc[nH]2)NC(=O)[C@@H](CC(=O)N2CCOCC2)Cc2ccccc2)OC1=O | 
1.2 | 7.9 | 46 | 1.42 |  | CCN1C[C@@H]([C@H](O)[C@H](CC2CCCCC2)NC(=O)[C@H](Cc2cnc[nH]2)NC(=O)[C@H](Cc2ccc(OC)cc2)NC(=O)N(C)CC(O)CO)OC1=O (stereo partly drawn) | 
2.67 | 1.7 | 9.9 | 2.85 | 0.37 (≈ 242 µg/mL) | CCN1C[C@@H]([C@H](O)[C@H](CC2CCCCC2)NC(=O)[C@H](Cc2c[nH]cn2)NC(=O)[C@H](Cc2ccc(OC)cc2)NC(=O)C(C)C)OC1=O | 
1.91 | 3.4 | 9.6 | 2.11 | 5.9 (≈ 4120 µg/mL) | CCN1C[C@@H]([C@H](O)[C@H](CC2CCCCC2)NC(=O)[C@H](Cc2cnc[nH]2)NC(=O)[C@H](Cc2ccc(OC)cc2)NC(=O)N2CCOCC2)OC1=O | 
 |  |  |  | 0.045 (≈ 26.9 µg/mL) | CC(C)C(=O)N[C@@H](Cc1ccccc1)C(=O)N[C@@H](Cc1cnc[nH]1)C(=O)N[C@@H](CC1CCCCC1)[C@@H](O)[C@@H](O)CN=[N+]=[N-] | IC50 [6]: 0.29 nM; Change [7]: 18%
1.83 | 1.7 | 14 | 2.03 |  | CCN1C[C@@H]([C@H](O)[C@H](CC2CCCCC2)NC(=O)[C@H](Cc2c[nH]cn2)NC(=O)[C@H](Cc2ccc(OC)cc2)NC(=O)N(C)CCOCOCCOC)OC1=O | 
1.58 | 8.5 | 26 | 1.67 |  | CCN1C[C@@H]([C@H](O)[C@H](CC2CCCCC2)NC(=O)[C@H](Cc2cnc[nH]2)NC(=O)[C@H](Cc2ccc(OC)cc2)NC(=O)N2C[C@H](OCOCCOC)[C@H](OCOCCOC)C2)OC1=O | 
0.91 | 6.9 | 8.7 | 1.22 |  | CCN1C[C@@H]([C@H](O)[C@H](CC2CCCCC2)NC(=O)[C@H](Cc2c[nH]cn2)NC(=O)[C@H](Cc2ccc(OC)cc2)NC(=O)N2C[C@@H](O)[C@@H](O)C2)OC1=O | 
1.74 | 0.85 | 2.5 | 1.94 | 5.2 (≈ 3410 µg/mL) | CCN1C[C@@H]([C@H](O)[C@H](CC2CCCCC2)NC(=O)[C@H](Cc2cnc[nH]2)NC(=O)[C@@H](CC(=O)N(C)CCO)Cc2ccccc2)OC1=O | 
2.08 | 4.6 | 27 | 2.3 | 2.1 (≈ 1530 µg/mL) | CCN1C[C@@H]([C@H](O)[C@H](CC2CCCCC2)NC(=O)[C@H](Cc2c[nH]cn2)NC(=O)[C@H](Cc2ccc(OC)cc2)NC(=O)N(C)CCOCOC)OC1=O | 
2.08 | 2.7 | 11 | 2.31 | 4.5 (≈ 3470 µg/mL) | CCN1C[C@@H]([C@H](O)[C@H](CC2CCCCC2)NC(=O)[C@H](Cc2cnc[nH]2)NC(=O)[C@@H](CC(=O)N2C[C@H](OCOC)[C@H](OCOC)C2)Cc2ccccc2)OC1=O | 
1.94 | 12 | 59 | 2.06 |  | CCN1C[C@@H]([C@H](O)[C@H](CC2CCCCC2)NC(=O)[C@H](Cc2cnc[nH]2)NC(=O)[C@H](Cc2ccc(OC)cc2)NC(=O)N2C[C@H](OCOC)[C@H](OCOC)C2)OC1=O | 
2.29 | 0.59 | 1.5 | 2.45 | 3.4 (≈ 2270 µg/mL) | CCN1C[C@@H]([C@H](O)[C@H](CC2CCCCC2)NC(=O)[C@H](Cc2cnc[nH]2)NC(=O)[C@@H](CC(=O)N(C)CCOC)Cc2ccccc2)OC1=O | 
1.89 |  |  | 2.21 | 5.4 (≈ 4010 µg/mL) | CCN1C[C@@H]([C@H](O)[C@H](CC2CCCCC2)NC(=O)[C@H](Cc2c[nH]cn2)NC(=O)[C@@H](CC(=O)N(C)CCOCOCCOC)Cc2ccccc2)OC1=O | concentration at 0.5 h [8]: 420 ng/mL; concentration at 10 min [9]: 1.6 ng/mL; concentration at 0.5 h [10]: 2.5 ng/mL; Dose (Rattus norvegicus [11]): 8.5%; Dose (Rattus norvegicus [12]): 35%; Dose (Rattus norvegicus [13]): 1.9%; concentration at 10 min [14]: 360 ng/mL; Dose (Rattus norvegicus [15]): 73%; Change [7]: 43%
2.28 | 0.49 | 1.1 | 2.49 |  | CCN1C[C@@H]([C@H](O)[C@H](CC2CCCCC2)NC(=O)[C@H](Cc2cnc[nH]2)NC(=O)[C@@H](CC(=O)N(C)CCOCOC)Cc2ccccc2)OC1=O | 
1.56 | 1.6 | 7.3 | 1.87 | 8.7 (≈ 7470 µg/mL) | CCN1C[C@@H]([C@H](O)[C@H](CC2CCCCC2)NC(=O)[C@H](Cc2cnc[nH]2)NC(=O)[C@@H](CC(=O)N2C[C@H](OCOCCOC)[C@H](OCOCCOC)C2)Cc2ccccc2)OC1=O | 
